Columns and labels:
Assay type in all cases: cell-based
[1] = molecular target: T1, Glycine receptor subunit alpha-2 (Homo sapiens, UniProt P23416); assay: Activity at human alpha-2GlyR expressed in HEK293 cells by FMP assay
T1 sequence (P23416 whole entry): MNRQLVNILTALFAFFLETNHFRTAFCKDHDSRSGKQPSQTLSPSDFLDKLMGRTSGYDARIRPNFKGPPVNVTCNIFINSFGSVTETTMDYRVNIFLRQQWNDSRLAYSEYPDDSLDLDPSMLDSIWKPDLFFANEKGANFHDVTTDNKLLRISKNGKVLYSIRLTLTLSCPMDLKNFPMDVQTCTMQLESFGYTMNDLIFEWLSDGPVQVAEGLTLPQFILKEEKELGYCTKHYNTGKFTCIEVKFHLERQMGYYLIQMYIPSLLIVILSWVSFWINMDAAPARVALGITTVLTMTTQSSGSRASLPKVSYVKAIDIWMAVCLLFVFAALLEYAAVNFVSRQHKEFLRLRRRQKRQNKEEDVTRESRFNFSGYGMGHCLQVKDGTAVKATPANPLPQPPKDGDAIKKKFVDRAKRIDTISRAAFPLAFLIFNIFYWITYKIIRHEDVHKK
How it was run: (§1)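 Stable HEK293 lines (α1: G418; α1β: G418 + hygromycin B; α2: hygromycin B) plated on poly-D-lysine 16-24 h. Loaded with FMP dye in HBSS/20 mM HEPES pH 7.4, antagonist present, 30 min at 37 °C. Fluorescence ex 530/em 560 nm read up to 1 min after glycine: 200 µM (α1, α1β) or 500 µM (α2). Duplicates, ≥3 experiments; IC50 from maximal responses.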

[2] = molecular target: T2, Glycine receptor subunit alpha-1 (Homo sapiens, UniProt P23415); assay: Activity at human alpha-1-beta-GlyR expressed in HEK293 cells by FMP assay; how it was run: as §1
T2 sequence (P23415 whole entry): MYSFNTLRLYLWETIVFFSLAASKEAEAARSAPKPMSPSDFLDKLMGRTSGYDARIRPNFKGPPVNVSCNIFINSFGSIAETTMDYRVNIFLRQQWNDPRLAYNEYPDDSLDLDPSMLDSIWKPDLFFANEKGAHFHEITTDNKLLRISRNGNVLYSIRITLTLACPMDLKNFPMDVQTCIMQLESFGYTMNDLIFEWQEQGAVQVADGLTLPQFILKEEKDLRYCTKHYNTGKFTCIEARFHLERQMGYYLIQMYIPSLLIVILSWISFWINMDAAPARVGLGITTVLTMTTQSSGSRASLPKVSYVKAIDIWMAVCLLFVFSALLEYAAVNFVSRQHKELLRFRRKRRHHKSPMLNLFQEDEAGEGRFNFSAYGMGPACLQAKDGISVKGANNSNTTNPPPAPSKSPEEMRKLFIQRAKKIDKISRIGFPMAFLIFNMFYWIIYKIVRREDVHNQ

[3] = molecular target: T2, Glycine receptor subunit alpha-1; assay: Activity at human alpha-1GlyR expressed in HEK293 cells by FMP assay; how it was run: as §1
[4] = molecular target: T2, Glycine receptor subunit alpha-1; assay: Activity at human alpha-1GlyR expressed in HEK293 cells assessed as inhibition of 300 uM glycine-induced current by whole-cell patch clamp experiment

Compound	IC50 [1] [µM]	IC50 [2] [µM]	IC50 [3] [µM]	IC50 [4] [µM]
COC(=O)/C(C)=C1\CC[C@@]23C4C[C@@H](C(C)(C)C)C25C(OC(=O)[C@@H]5O)O[C@]13C(=O)O4 (stereo partly drawn)	> 100	> 100	> 100	
C[C@@H]1C(=O)O[C@H]2[C@H](O)[C@]34[C@@H]5C(=O)O[C@@]3(O[C@@H]3OC(=O)[C@H](O)[C@@]34[C@H](C(C)(C)C)[C@@H]5Cl)[C@@]12O	13	3.2	7.6	
C[C@@H]1C(=O)O[C@H]2C[C@@]34C5C[C@@H](C(C)(C)C)C3C(=O)O[C@]4(C(=O)O5)[C@]21O (stereo partly drawn)	> 100	> 100	> 100	
CO[C@H]1C(=O)O[C@H]2O[C@@]34OC(=O)[C@@H]5[C@H](O)[C@@H](C(C)(C)C)[C@@]21[C@@]53[C@@H](O)[C@@H]1OC(=O)[C@@H](C)[C@@]14O	7.8	5.2	9.8	
COC1C[C@]23C4C[C@@H](C(C)(C)C)C25C(OC(=O)[C@@H]5OC(C)=O)O[C@@]3(C(=O)O1)C(=O)O4 (stereo partly drawn)	> 100	> 100	> 100	
CN[C@@H]1C2OC(=O)[C@]34OC5OC(=O)[C@H](O)C5([C@@H]1C(C)(C)C)[C@@]23[C@@H](O)[C@@H]1OC(=O)[C@@H](C)[C@@]14O (stereo partly drawn)	> 100	> 100	> 100	
COC1C[C@@]23C4C[C@@H](C(C)(C)C)C25C(OC(=O)[C@@H]5OC)O[C@@]3(C(=O)O1)C(=O)O4 (stereo partly drawn)	> 100	> 100	> 100	
C[C@@H]1C(=O)O[C@H]2[C@H](O)[C@]34C5OC(=O)[C@@]3(OC3OC(=O)[C@H](O)C34[C@H](C(C)(C)C)C5=O)[C@@]12O (stereo partly drawn)	> 100	> 100	> 100	
COC(=O)[C@H](OC)C12C(OC)O[C@@]34C(=O)OC(C[C@H]1C(C)(C)C)[C@]23C[C@@H]1OC(=O)[C@@H](C)[C@@]14O (stereo partly drawn)	> 100	> 100	> 100	
C[C@@H]1CO[C@H]2C[C@@]34C5C[C@@H](C(C)(C)C)C36C(OC[C@@H]6O)O[C@]4(CO5)[C@@]12O (stereo partly drawn)	> 100	> 100	> 100	
C[C@@H]1CO[C@H]2C[C@@]34C5C[C@@H](C(C)(C)C)C36C(OC[C@@H]6O)O[C@]4(C(=O)O5)[C@@]12O (stereo partly drawn)	> 100	> 100	> 100	
COC(=O)C(C)[C@H]1CC[C@@]23C4C[C@@H](C(C)(C)C)C25C(OC(=O)[C@@H]5O)O[C@]13C(=O)O4 (stereo partly drawn)	> 100	> 100	> 100	
CC(C)(C)[C@@H]1CC2OC(=O)C34OC5OC(=O)[C@H](O)C51[C@@]23CC1OC(=O)[C@](C)(O)[C@@]14O (stereo partly drawn)	> 100	> 100	> 100	
CC(=O)O[C@@H]1C2OC(=O)[C@]34OC5OC(=O)[C@H](O)C5([C@@H]1C(C)(C)C)[C@@]23[C@@H](O)[C@@H]1OC(=O)[C@@H](C)[C@@]14O (stereo partly drawn)	> 100	> 100	> 100	
CCN[C@@H]1C2OC(=O)[C@]34OC5OC(=O)[C@H](O)C5([C@@H]1C(C)(C)C)[C@@]23[C@@H](O)[C@@H]1OC(=O)[C@@H](C)[C@@]14O (stereo partly drawn)	> 100	> 100	> 100	
C[C@@H]1C(=O)O[C@H]2C[C@]34C5OC(=O)[C@]3(OC(O)C4[C@H](C(C)(C)C)[C@H]5O)[C@]21O (stereo partly drawn)	> 100	> 100	> 100	
C[C@@H]1C(=O)O[C@H]2[C@H](O)[C@]34C5OC(=O)[C@@]3(OC3OC(=O)[C@H](O)C34[C@H](C(C)(C)C)[C@@H]5O)[C@@]12O (stereo partly drawn)	> 100	> 100	> 100	

Compound	IC50 [1] [µM]	IC50 [2] [µM]	IC50 [3] [µM]	IC50 [4] [µM]
C[C@@H]1C(=O)O[C@H]2[C@H](O)[C@]34[C@@H]5C(=O)O[C@@]3(O[C@@H]3OC(=O)[C@H](O)[C@@]34[C@H](C(C)(C)C)[C@@H]5N=[N+]=[N-])[C@@]12O	29	7.4	17	
C[C@@H]1C(=O)O[C@H]2C[C@@]34C5C[C@@H](C(C)(C)C)C36C(=O)C(=O)OC6O[C@]4(C(=O)O5)[C@]21O (stereo partly drawn)	> 100	> 100	> 100	
C[C@@H]1CO[C@@H]2C[C@@]34C5C[C@@H](C(C)(C)C)C36C(OC(=O)[C@@H]6O)O[C@]4(C(=O)O5)[C@@]12O (stereo partly drawn)	> 100	> 100	> 100	
C[C@@H]1C(=O)O[C@H]2[C@H](O)[C@@]34C5OC(=O)[C@@]3(OC3OC(=O)[C@H](O)C34[C@H](C(C)(C)C)[C@H]5OS(=O)(=O)C(F)(F)F)[C@@]12O (stereo partly drawn)	> 100	> 100	> 100	
C[C@@H]1C(=O)O[C@H]2[C@H](O)[C@]34C5OC(=O)[C@@]3(OC3OC(=O)[C@H](O)C34[C@H](C(C)(C)C)[C@@H]5OC(=O)Cc3ccccc3)[C@@]12O (stereo partly drawn)	> 100	> 100	> 100	
C[C@@H]1C(=O)OC2[C@@H]3OCO[C@H]4C(=O)OC5OC6(C(=O)OC7C[C@@H](C(C)(C)C)C54[C@]736)[C@]21O (stereo partly drawn)	12	8.9	12	
CC(=O)O[C@H]1C(=O)OC2O[C@@]34C(=O)OC5C[C@@H](C(C)(C)C)C21[C@@]53C[C@@H]1OC(=O)[C@H](C)[C@@H]14 (stereo partly drawn)	> 100	> 100	> 100	
CC1=C2C(=C[C@]34C5OC(=O)[C@@]23OC2OC(=O)[C@H](O)C24[C@H](C(C)(C)C)[C@H]5O)OC1=O (stereo partly drawn)	> 100	> 100	> 100	
C[C@@H]1C(=O)O[C@H]2[C@H](O)[C@]34[C@@H]5C(=O)O[C@@]3(O[C@@H]3OC(=O)[C@H](O)[C@@]34[C@H](C(C)(C)C)[C@@H]5F)[C@@]12O	4.6	3.2	7.3	
CC1=C2[C@H](C[C@]34[C@H]5C[C@@H](C(C)(C)C)[C@]36[C@@H](OC(=O)[C@@H]6O)O[C@]24OC5=O)OC1=O [3,14-DIDEHYDROGINKGOLIDE A]	9.5	3.1	6.2	
CC(=O)O[C@H]1C(=O)OC2O[C@@]34C(=O)OC5C[C@@H](C(C)(C)C)C21[C@@]53C[C@@H]1OC(=O)[C@@H](C)[C@@]14O (stereo partly drawn) [10-ACETOXY-GINKGOLIDE B]	> 100	> 100	> 100	
COCO[C@H]1C(=O)O[C@H]2O[C@@]34OC(=O)[C@@H]5C[C@@H](C(C)(C)C)[C@@]21[C@]53C[C@@H]1OC(=O)[C@@H](C)[C@@]14O [10-METHOXYMETHYLOXY-GINKGOLIDE A]	> 100	> 100	> 100	
C[C@@H]1C(=O)O[C@H]2C[C@@]34[C@H]5C[C@@H](C(C)(C)C)[C@]36[C@@H](OC(=O)[C@@H]6O)O[C@@]4(C(=O)O5)[C@]21O [GINKGOLIDE A]	2.1	0.69	1.9	3.8
C[C@@H]1C(=O)O[C@H]2C[C@@]34O[C@@H]5OC(=O)[C@H](O)[C@@]56[C@H](C(C)(C)C)[C@H](O)C(OC3=O)[C@]64[C@]21O (stereo partly drawn) [GINKGOLIDE J]	12	4.2	7.1	6.4
C[C@@H]1C(=O)O[C@@H]2[C@H]1[C@@]13OC4OC(=O)[C@H](O)C45[C@H](C(C)(C)C)[C@@H](O)C(OC1=O)[C@]53[C@H]2O (stereo partly drawn) [GINKGOLIDE M]	1.3	0.56	0.78	0.65
C[C@@H]1C(=O)O[C@H]2[C@H](O)[C@@]34[C@H]5C[C@@H](C(C)(C)C)[C@]36[C@@H](OC(=O)[C@@H]6O)O[C@@]4(C(=O)O5)[C@@]12O [GINKOLIDE B]	3.7	2.1	2.9	1.7

From ChEMBL document CHEMBL1142995, “Probing the pharmacophore of ginkgolides as glycine receptor antagonists” (J Med Chem, 2007)
